Results on 22 molecules are retold here after ChEMBL document CHEMBL2029342, “Design and synthesis of gambogic acid analogs as potent cytotoxic and anti-inflammatory agents” (Bioorg Med Chem Lett, 2012).

Test [1] is described as follows: Antiinflammatory activity in human neutrophils assessed as inhibition of fMLP/CB-induced superoxide anion generation at 10 ug/mL after 15 mins by cytochrome c reduction assay. Format: functional. As to conditions: Neutrophil, 0.25 h. The procedure, abridged: (§1)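 Human neutrophils stimulated with fMLP/CB; superoxide anion generation and elastase release were measured. IC50 is the concentration giving 50% inhibition. Where 50% inhibition was not reached at any tested dose, % inhibition at 10 μg/mL is reported. Mean ± S.E.M., n = 3-5.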

Test [2] is described as follows: Antiinflammatory activity in human neutrophils assessed as inhibition of fMLP/CB-induced elastase release using MeO-Suc-Ala-Ala-Pro-Val-MC as substrate at 10 ug/mL by spectrophotometry. Format: functional. As to conditions: Neutrophil. The procedure, abridged: as §1
For test [3], the system named is DU-145. As to the kind of experiment: Cytotoxicity against human DU145 cells by MTT assay. Format: functional, cell-based. The procedure, abridged:
(§2)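 MTT colorimetric assay of cell viability. IC50 is expressed in μg/mL as the mean of 3 determinations.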
(Tetrazolium dyes change colour on reduction, which living cells bring about.)

The test system of test [4] is A549. Put plainly: Cytotoxicity against human A549 cells by MTT assay. In kind it is functional, cell-based. The procedure, abridged:
as §2

Test [5] is described as follows: Cytotoxicity against human KBVIN cells by MTT assay. Format: functional, cell-based. The procedure, abridged:
as §2

Test [6] can be described thus: Antiinflammatory activity in human neutrophils assessed as inhibition of fMLP/CB-induced elastase release using MeO-Suc-Ala-Ala-Pro-Val-MC as substrate by spectrophotometry. Format: functional, cell-based. The following applies: Neutrophil. The procedure, abridged:
as §1

Test [7] in a line: Antiinflammatory activity in human neutrophils assessed as inhibition of induced superoxide anion generation at 10 ug/mL after 15 mins by cytochrome c reduction assay in the absence of fMLP/CB. In kind it is functional. As to conditions: Neutrophil, 0.25 h.
Test [8] is described as follows: Antiinflammatory activity in human neutrophils assessed as inhibition of elastase release using MeO-Suc-Ala-Ala-Pro-Val-MC as substrate at 10 ug/mL by spectrophotometry in the absence of fMLP/CB. In kind it is functional. As to conditions: Neutrophil.
The subject of test [9] is Neutrophil. Put plainly: Ratio of PMSF IC50 to compound IC50 for antiinflammatory activity in human neutrophils assessed as inhibition of fMLP/CB-induced elastase release. Format: functional.
Test [10] is described as follows: Antiinflammatory activity in human neutrophils assessed as inhibition of fMLP/CB-induced superoxide anion generation after 15 mins by cytochrome c reduction assay. In kind it is functional, cell-based. As to conditions: Neutrophil, 0.25 h. The procedure, abridged:
as §1

Test [11] has as its system KB. Put plainly: Cytotoxicity against human KB cells by MTT assay. In kind it is functional, cell-based. A digest of the protocol:
as §2

Test [12] can be described thus: Antiinflammatory activity in human neutrophils pretreated with cytochalasin B assessed as inhibition of fMLP/CB-induced superoxide anion generation after 15 mins by cytochrome c reduction assay. Format: functional, cell-based. The following applies: Neutrophil. A digest of the protocol: as §1

Values after ≈ are worked out from the molar mass of the structure shown.

Usually inhibition stands for the relative decrease from the control value, in per cent. As a reminder, the IC50 is the concentration that gives 50% inhibition. Turning to `CC(C)=CCc1c(O)cc2oc3c(CC=C(C)C)c(O)ccc3c(=O)c2c1O`, the inhibition at 10 µg/mL in [1] was found to be 31.6%; in [2], 67.2%. In addition, the 50% inhibitory concentration (IC50) in [3] was 2.8 µg/mL (≈ 7.36 µM); in test [4], 5 µg/mL (≈ 13.1 µM); in [5], 4.4 µg/mL (≈ 11.6 µM).
`O=S(=O)(F)Cc1ccccc1` [PHENYLMETHYLSULFONYLFLUORIDE]: the IC50 in test [6] came out at 131 µg/mL (≈ 752 µM).
Consider `CC(C)=CCc1c(O)c(CC=C(C)C)c2oc3cc(O)ccc3c(=O)c2c1O`, for which the values for the inhibition at 10 µg/mL in [7] and in [8] were 101% and 102%, respectively. In addition, the IC50 was determined as 3.9 µg/mL (≈ 10.3 µM) in test [3], 6.4 µg/mL (≈ 16.8 µM) in test [4] and 6.7 µg/mL (≈ 17.6 µM) in [5].
Take `CC(C)=CCCC1(C)C=Cc2c(cc3oc4cc(O)ccc4c(=O)c3c2O)O1` (configuration not stated): the “Ratio IC50” value in [9] is on record as 15. Besides, the IC50 is 5.43 µg/mL (≈ 14.3 µM) in test [10]; 8.75 µg/mL (≈ 23.1 µM) in [6]; 6.2 µg/mL (≈ 16.4 µM) in test [3]; 6.2 µg/mL (≈ 16.4 µM) in test [11]; 6.6 µg/mL (≈ 17.4 µM) in test [4]; 6 µg/mL (≈ 15.9 µM) in test [5].
As for `COc1ccc2c(=O)c3c(O)cc(O)cc3oc2c1`, the inhibition at 10 µg/mL in [1] was determined as 45.2%; in test [2] it was 23.6%. The IC50 in test [3], in test [4] and in test [5] was more than 10 µg/mL throughout.
Consider `CC1(C)C=Cc2c(cc(O)c3c(=O)c4ccc(O)cc4oc23)O1`, for which the IC50 in test [10] turned out to be 3.97 µg/mL (≈ 12.8 µM); in test [3], 5.1 µg/mL (≈ 16.4 µM); in test [11] it was 4.8 µg/mL (≈ 15.5 µM); in test [4], 5.8 µg/mL (≈ 18.7 µM); in [5], 0.9 µg/mL (≈ 2.9 µM). In addition, the inhibition at 10 µg/mL in test [2] was 18.4%.
`CC(C)=CCCC1(C)Oc2cc(O)c3c(=O)c4ccc(O)cc4oc3c2C(O)C1O` (configuration not stated): the “Ratio IC50” value in test [9] came to 15. For the same molecule, the IC50 is 2.56 µg/mL (≈ 6.21 µM) in test [10]; 8.46 µg/mL (≈ 20.5 µM) in [6]; more than 10 µg/mL in test [3]; more than 10 µg/mL in test [11]; more than 10 µg/mL in [4]; more than 10 µg/mL in [5].
As to `CC(C)=CCCC1(C)C=Cc2c(cc(O)c3c(=O)c4ccc(O)cc4oc23)O1` (configuration not stated), the IC50 in [12] was 35.6 µg/mL (≈ 94.1 µM); in test [6], 0.49 µg/mL (≈ 1.29 µM); in test [3], 5.2 µg/mL (≈ 13.7 µM); in test [11], 5.3 µg/mL (≈ 14 µM); in test [4] it was 5.1 µg/mL (≈ 13.5 µM); in test [5], 5.7 µg/mL (≈ 15.1 µM). Moreover, the “Ratio IC50” value in test [9] stood at 200.
Turning to `CC1(C)Oc2cc3oc4cc(O)ccc4c(=O)c3c(O)c2C(O)C1O` (configuration not stated), the IC50 is 2.49 µg/mL (≈ 7.23 µM) in [10]; 5.4 µg/mL (≈ 15.7 µM) in [3]; 6.3 µg/mL (≈ 18.3 µM) in test [11]; 5.9 µg/mL (≈ 17.1 µM) in [4]; 6.8 µg/mL (≈ 19.7 µM) in test [5]. In test [2], the inhibition at 10 µg/mL came out at 35.3%.
Regarding `CC(C)=CCOc1ccc2c(=O)c3c(O)c(CC=C(C)C)c(OCC=C(C)C)cc3oc2c1`, the inhibition at 10 µg/mL in test [1] came to 10.1%; in test [2], 7.56%. In addition, the IC50 in test [3] amounted to 4.3 µg/mL (≈ 9.59 µM); in test [4], 7.9 µg/mL (≈ 17.6 µM); in [5], 7.5 µg/mL (≈ 16.7 µM).
Consider `c1ccc2c(c1)[I+]c1ccccc1-2` [DIPHENYLENEIODONIUM], for which, in test [10], the IC50 was 0.7 µg/mL.
Take `CC(C)=CCc1c(O)cc2oc3cc(O)ccc3c(=O)c2c1O`: the inhibition at 10 µg/mL in test [1] came to 45.2%; in test [2] it was 56.3%. In addition, the IC50 in test [3] is 3.8 µg/mL (≈ 12.2 µM); in [4], 6.2 µg/mL (≈ 19.9 µM); in test [5] it was 5.4 µg/mL (≈ 17.3 µM).
Take `O=c1c2ccc(O)cc2oc2cc(O)cc(O)c12`: the IC50 in test [10] was 5.84 µg/mL (≈ 23.9 µM); in test [3], more than 10 µg/mL; in test [4], more than 10 µg/mL; in test [5], more than 10 µg/mL. For the same molecule, the inhibition at 10 µg/mL in [2] amounted to 16%.
Regarding `COc1ccc2c(=O)c3c(O)cc(OC)cc3oc2c1`, the inhibition at 10 µg/mL in test [1] was 31.3%; in [2], 26.5%. Moreover, the IC50 in [3], in [4] and in [5] was more than 10 µg/mL each time.
As for `CC1(C)Oc2cc(O)c3c(=O)c4ccc(O)cc4oc3c2C(O)C1O` (configuration not stated), the inhibition at 10 µg/mL in test [1] was found to be 8.63%; in test [2], 6.37%. In addition, the IC50 in [3] is 6.7 µg/mL (≈ 19.5 µM); in test [11], more than 10 µg/mL; in test [4] it was 9.9 µg/mL (≈ 28.8 µM); in test [5] it was 0.8 µg/mL (≈ 2.32 µM).
As for `CC1(C)C=Cc2c(cc3oc4cc(O)ccc4c(=O)c3c2O)O1`, in [9], the “Ratio IC50” value came out at 15. Also, the IC50 in test [10] was determined as 0.46 µg/mL (≈ 1.48 µM); in test [6], 0.64 µg/mL (≈ 2.06 µM); in [3], 4.4 µg/mL (≈ 14.2 µM); in [11] it was 4.6 µg/mL (≈ 14.8 µM); in test [4], 5.8 µg/mL (≈ 18.7 µM); in test [5], 5.5 µg/mL (≈ 17.7 µM).
Take `CC(C)=CCC[C@]1(C)C=Cc2c(O)c3c(c(CC=C(C)C)c2O1)O[C@]12C(=C[C@@H]4C[C@H]1C(C)(C)O[C@@]2(C/C=C(/C)C(=O)O)C4=O)C3=O` [GAMBOGIC ACID]: the half-inhibitory concentration (IC50) was determined as 0.3 µg/mL (≈ 0.477 µM) in test [3], 0.3 µg/mL (≈ 0.477 µM) in [11], 0.5 µg/mL (≈ 0.795 µM) in test [4] and 0.4 µg/mL (≈ 0.636 µM) in [5].
With `CC(C)=CCOc1cc(O)c2c(=O)c3ccc(O)cc3oc2c1`, the IC50 turned out to be 20.2 µg/mL (≈ 64.7 µM) in test [10], 3.7 µg/mL (≈ 11.8 µM) in [3], 6.9 µg/mL (≈ 22.1 µM) in test [4] and 5.3 µg/mL (≈ 17 µM) in test [5]. Besides, in test [2], the inhibition at 10 µg/mL stood at 4.21%.
Take `CC(=O)O[C@H]1C(=O)[C@@]2(C)[C@H]([C@H](OC(=O)c3ccccc3)[C@]3(O)C[C@H](OC(=O)[C@H](O)[C@@H](NC(=O)c4ccccc4)c4ccccc4)C(C)=C1C3(C)C)[C@]1(OC(C)=O)CO[C@@H]1C[C@@H]2O` [PACLITAXEL]: the figures for the IC50 in test [3], in [11] and in test [5] were 0.0024 µg/mL (≈ 0.00281 µM), 0.0016 µg/mL (≈ 0.00187 µM) and 0.0011 µg/mL (≈ 0.00129 µM), respectively.
With `CC(C)=CCCC1(C)Oc2cc3oc4cc(O)ccc4c(=O)c3c(O)c2C(O)C1O` (configuration not stated), the “Ratio IC50” value in test [9] came out at 15. The IC50 in test [10] was 4.3 µg/mL (≈ 10.4 µM); in [6] it was 5.75 µg/mL (≈ 13.9 µM); in test [3], more than 10 µg/mL; in test [11], more than 10 µg/mL; in [4], more than 10 µg/mL; in test [5], more than 10 µg/mL.
`CC(C)=CCOc1ccc2c(=O)c3c(OCC=C(C)C)cc(OCC=C(C)C)cc3oc2c1`: the inhibition at 10 µg/mL in [1] came out at 64.3%; in test [2] it was 54.9%. The values for the IC50 in test [3], in test [4] and in test [5] were 6.3 µg/mL (≈ 14 µM), more than 10 µg/mL and more than 10 µg/mL, respectively.
Turning to `CC(C)=CCOc1ccc2c(=O)c3c(O)cc(OCC=C(C)C)cc3oc2c1`, the inhibition at 10 µg/mL was 5.32% in [1] and 13.3% in test [2]. The IC50 in [3] was more than 10 µg/mL; in test [4], 9.3 µg/mL (≈ 24.4 µM); in [5], more than 10 µg/mL.
